Measurements as given in ChEMBL document CHEMBL3864175, “Sulfonamides as Selective NaV1.7 Inhibitors: Optimizing Potency and Pharmacokinetics to Enable in Vivo Target Engagement” (ACS Med Chem Lett, 2016).

Experiments:
[1] = Apparent permeability in MDCK cells; format: ADME, cell-based, Canis lupus familiaris; details: dog
Outline: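 Apparent permeability measured in parental MDCK cells.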

[2] = Clearance in rat at 0.5 mg/kg, iv by LC-MS/MS analysis; format: ADME, organism-based; details: in vivo
Outline: (§1)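 Male rats, n = 2 per group, dosed intravenously at 0.5 mg/kg as a solution in 100% DMSO. Unbound clearance is derived from total clearance.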

[3] = Unbound clearance in rat at 0.5 mg/kg, iv by LC-MS/MS analysis; format: ADME, organism-based; details: in vivo; outline: as §1
[4] = Fraction unbound in rat plasma at 5 uM measured after 45 mins by LC-MS/MS analysis; format: ADME, cell-free
[5] = target: Sodium channel protein type 5 subunit alpha (Homo sapiens, UniProt Q14524); test: Inhibition of human Nav1.5 expressed in HEK293 cells assessed as inhibition of sodium current at holding potential of -125 mV measured for 3 to 5 mins by whole cell voltage clamp method; format: cell-based
Sequence of Sodium channel protein type 5 subunit alpha (Q14524 whole entry): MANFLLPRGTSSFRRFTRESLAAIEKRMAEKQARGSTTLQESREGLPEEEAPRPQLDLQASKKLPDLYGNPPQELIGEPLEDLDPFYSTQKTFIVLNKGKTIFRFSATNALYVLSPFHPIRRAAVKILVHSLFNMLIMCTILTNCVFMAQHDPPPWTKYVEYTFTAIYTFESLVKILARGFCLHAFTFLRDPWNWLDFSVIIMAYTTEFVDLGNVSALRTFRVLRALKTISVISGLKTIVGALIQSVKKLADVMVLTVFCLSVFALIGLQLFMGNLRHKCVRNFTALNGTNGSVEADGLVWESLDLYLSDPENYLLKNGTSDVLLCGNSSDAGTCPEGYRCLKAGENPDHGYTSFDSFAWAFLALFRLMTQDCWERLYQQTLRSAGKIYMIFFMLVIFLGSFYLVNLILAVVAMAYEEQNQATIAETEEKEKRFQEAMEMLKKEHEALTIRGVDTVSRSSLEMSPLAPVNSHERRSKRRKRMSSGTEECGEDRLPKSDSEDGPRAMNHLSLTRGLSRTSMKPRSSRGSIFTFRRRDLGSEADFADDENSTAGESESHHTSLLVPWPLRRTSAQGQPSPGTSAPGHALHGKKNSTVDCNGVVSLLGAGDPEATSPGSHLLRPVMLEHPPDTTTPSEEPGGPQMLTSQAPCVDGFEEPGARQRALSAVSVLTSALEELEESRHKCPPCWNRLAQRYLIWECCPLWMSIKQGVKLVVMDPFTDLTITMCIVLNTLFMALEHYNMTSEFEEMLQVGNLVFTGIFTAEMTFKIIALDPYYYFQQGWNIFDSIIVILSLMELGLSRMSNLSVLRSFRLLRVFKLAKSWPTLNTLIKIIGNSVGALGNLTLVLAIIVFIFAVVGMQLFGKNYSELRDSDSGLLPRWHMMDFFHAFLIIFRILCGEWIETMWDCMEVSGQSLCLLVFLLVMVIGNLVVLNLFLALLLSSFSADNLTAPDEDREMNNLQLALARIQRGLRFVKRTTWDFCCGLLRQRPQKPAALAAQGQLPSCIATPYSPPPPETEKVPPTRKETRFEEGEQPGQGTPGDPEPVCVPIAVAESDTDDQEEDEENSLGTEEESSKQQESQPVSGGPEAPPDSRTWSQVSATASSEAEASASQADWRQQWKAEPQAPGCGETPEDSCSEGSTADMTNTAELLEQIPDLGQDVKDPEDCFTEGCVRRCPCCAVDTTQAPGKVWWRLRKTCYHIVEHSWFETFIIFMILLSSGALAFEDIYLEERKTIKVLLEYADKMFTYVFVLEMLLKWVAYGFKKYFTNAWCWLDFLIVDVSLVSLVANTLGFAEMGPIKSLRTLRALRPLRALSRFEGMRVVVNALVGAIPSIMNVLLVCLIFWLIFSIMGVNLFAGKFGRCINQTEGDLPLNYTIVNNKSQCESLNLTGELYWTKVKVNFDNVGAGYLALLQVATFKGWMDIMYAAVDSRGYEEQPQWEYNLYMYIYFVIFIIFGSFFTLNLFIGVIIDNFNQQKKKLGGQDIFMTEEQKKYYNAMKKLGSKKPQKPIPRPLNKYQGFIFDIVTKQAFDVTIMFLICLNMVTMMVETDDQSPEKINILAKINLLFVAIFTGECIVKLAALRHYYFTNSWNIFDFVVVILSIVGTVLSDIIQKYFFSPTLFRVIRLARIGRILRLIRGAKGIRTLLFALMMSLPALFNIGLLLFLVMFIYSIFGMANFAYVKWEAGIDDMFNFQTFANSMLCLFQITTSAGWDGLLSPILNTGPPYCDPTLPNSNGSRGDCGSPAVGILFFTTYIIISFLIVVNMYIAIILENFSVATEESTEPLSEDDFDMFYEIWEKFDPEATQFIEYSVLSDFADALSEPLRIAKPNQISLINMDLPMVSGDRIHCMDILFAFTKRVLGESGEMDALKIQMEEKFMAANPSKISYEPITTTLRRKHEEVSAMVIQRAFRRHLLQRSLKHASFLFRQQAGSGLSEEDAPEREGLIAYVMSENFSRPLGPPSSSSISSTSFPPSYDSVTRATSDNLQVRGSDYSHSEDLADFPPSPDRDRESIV

[6] = target: Sodium channel protein type 9 subunit alpha (Homo sapiens, UniProt Q15858); test: Inhibition of human Nav1.7 expressed in HEK293 cells assessed as inhibition of sodium current at holding potential of -125 mV measured for 3 to 5 mins by whole cell voltage clamp method; format: cell-based
Sequence of Sodium channel protein type 9 subunit alpha (Q15858 whole entry): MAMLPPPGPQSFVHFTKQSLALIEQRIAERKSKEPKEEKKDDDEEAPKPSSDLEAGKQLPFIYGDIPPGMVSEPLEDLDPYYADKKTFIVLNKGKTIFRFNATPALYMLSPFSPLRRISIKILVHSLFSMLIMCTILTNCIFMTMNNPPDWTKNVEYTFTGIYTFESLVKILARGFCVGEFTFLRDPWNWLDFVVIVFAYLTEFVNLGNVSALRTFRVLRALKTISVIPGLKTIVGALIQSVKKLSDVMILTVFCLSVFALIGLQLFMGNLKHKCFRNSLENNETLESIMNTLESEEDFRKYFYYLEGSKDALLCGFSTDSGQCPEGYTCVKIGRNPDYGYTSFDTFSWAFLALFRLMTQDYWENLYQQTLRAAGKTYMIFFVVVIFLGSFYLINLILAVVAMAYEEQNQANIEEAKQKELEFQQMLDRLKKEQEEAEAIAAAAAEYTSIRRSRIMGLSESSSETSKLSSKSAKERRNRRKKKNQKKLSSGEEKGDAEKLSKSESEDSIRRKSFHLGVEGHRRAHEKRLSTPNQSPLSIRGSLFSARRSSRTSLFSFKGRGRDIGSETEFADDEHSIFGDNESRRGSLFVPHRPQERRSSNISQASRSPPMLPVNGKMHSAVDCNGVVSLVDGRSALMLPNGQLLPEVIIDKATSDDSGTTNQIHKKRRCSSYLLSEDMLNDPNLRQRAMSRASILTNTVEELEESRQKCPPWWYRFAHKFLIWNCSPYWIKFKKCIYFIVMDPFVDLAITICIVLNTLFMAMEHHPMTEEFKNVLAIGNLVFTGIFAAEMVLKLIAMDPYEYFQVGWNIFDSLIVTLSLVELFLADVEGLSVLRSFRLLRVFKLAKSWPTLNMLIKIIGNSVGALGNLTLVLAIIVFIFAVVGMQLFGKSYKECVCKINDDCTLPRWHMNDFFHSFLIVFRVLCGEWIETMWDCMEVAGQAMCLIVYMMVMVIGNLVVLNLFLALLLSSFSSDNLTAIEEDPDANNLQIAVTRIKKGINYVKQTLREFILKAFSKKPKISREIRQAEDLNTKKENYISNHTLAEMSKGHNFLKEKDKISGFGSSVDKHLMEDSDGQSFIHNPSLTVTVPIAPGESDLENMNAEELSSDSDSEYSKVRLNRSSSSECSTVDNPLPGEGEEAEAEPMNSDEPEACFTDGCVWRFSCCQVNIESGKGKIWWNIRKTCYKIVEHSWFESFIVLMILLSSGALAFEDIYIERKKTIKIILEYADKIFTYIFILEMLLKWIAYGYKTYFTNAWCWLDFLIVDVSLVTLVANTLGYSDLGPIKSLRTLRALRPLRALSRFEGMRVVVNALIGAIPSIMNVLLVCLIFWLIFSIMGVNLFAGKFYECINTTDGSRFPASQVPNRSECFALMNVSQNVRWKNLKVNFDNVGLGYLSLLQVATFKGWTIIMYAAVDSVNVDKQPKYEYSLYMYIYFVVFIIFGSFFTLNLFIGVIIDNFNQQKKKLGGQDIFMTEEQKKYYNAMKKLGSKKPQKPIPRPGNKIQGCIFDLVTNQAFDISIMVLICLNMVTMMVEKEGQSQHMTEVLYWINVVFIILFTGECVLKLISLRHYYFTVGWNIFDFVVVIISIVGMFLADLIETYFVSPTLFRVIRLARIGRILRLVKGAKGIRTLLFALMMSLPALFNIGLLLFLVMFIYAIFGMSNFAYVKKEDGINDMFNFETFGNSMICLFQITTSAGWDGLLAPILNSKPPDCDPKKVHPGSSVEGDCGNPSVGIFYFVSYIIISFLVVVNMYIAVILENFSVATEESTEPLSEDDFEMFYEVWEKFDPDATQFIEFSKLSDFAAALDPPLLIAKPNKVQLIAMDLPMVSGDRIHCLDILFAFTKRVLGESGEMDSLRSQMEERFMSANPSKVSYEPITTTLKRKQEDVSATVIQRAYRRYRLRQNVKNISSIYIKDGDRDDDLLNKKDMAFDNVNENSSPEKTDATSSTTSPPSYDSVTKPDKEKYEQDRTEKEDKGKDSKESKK

[7] = Dissociation constant, pKa of the compound at pH 1.7 to 11.2 by capillary electrophoresis method; format: physicochemical
Outline: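 pKa values calculated from capillary electrophoresis data collected over pH 1.7 to 11.2.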

[8] = Intrinsic clearance in human liver microsomes at 1 uM measured after 40 mins in presence of NADPH by LC-MS/MS analysis; format: ADME; details: read-out: CLH
Outline: (§2)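 Clearance measured in rat or human liver microsomes. Test compound at 1 μM, microsomal protein at 250 μg/mL.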

[9] = Intrinsic clearance in rat liver microsomes at 1 uM measured after 40 mins in presence of NADPH by LC-MS/MS analysis; format: ADME; details: read-out: CLH; outline: as §2
[10] = Apparent permeability in MDCK cells assessed as drug recovery; format: ADME, cell-based, Canis lupus familiaris; details: dog, read-out: Drug recovery
[11] = Stability in bile duct cannulated Sprague-Dawley rat assessed as parent compound level in bile at 6.67 mg/kg, iv administered through catheter measured after 2 and 4 hrs post dose by LC-MS/MS analysis; format: ADME, organism-based; details: in vivo
[12] = Drug metabolism in bile duct cannulated Sprague-Dawley rat urine assessed as metabolite formation at 6.67 mg/kg, iv administered through catheter measured after 2 and 4 hrs post dose by LC-MS/MS analysis; format: ADME, organism-based; details: in vivo
[13] = Selectivity index, ratio of IC50 for human Nav1.5 expressed in HEK293 cells to IC50 for human Nav 1.7 expressed in HEK293 cells

| Papp [1] [×10⁻⁶ cm/s] | clearance [2] [mL/min/kg] | CL free [3] [mL/min/kg] | fraction unbound at 0.75 h, 5 µM [4] | IC50 [6] [nM] | pKa [7] | microsomal CLint at 1 µM [8] [µL/min/mg] | microsomal CLint at 1 µM [9] [µL/min/mg] | recovery [10] [%] | Stability [11] | Drug metabolism [12] | SMILES | IC50 [5] [nM] | Ratio IC50 [13] |
| --- | --- | --- | --- | --- | --- | --- | --- | --- | --- | --- | --- | --- | --- |
| > 5 | 4 | 1330 | 0.003 | 160 | 3.6 | < 14 | < 14 | < 50 | – | – | O=S(=O)(Nc1ncns1)c1ccc2c(-c3ccc(C(F)(F)F)cc3Br)cccc2c1 | 21000 | – |
| 17 | 86.7 | – | 0.001 | 51 | 3.7 | 15 | 18 | – | – | – | COc1cc(C(F)(F)F)ccc1-c1cccc2cc(S(=O)(=O)Nc3ncns3)ccc12 | – | – |
| > 5 | – | – | 0.001 | 48 | 3.6 | 15 | < 14 | < 50 | – | – | Cc1cc(C(F)(F)F)ccc1-c1cccc2cc(S(=O)(=O)Nc3ncns3)ccc12 | – | – |
| < 2 | 158 | – | – | – | – | – | 21 | – | – | – | Cn1nccc1-c1cc(C(F)(F)F)ccc1-c1cccc2cc(S(=O)(=O)Nc3ncns3)ccc12 | – | – |
| 12 | 0.817 | 817 | 0.001 | 590 | 6.7 | 25 | 52 | – | – | – | COc1cc(C(F)(F)F)ccc1-c1cccc2cc(S(=O)(=O)Nc3nccs3)ccc12 | 21000 | – |
| 1.3 | 90 | – | 0.1 | 37 | 3.6 | < 14 | < 14 | – | – | – | O=S(=O)(Nc1ncns1)c1ccc2c(-c3ccc(C(F)(F)F)cc3C3=CCNCC3)cccc2c1 | > 30000 | – |
| < 2 | – | – | 0.001 | – | 3.6 | 25 | 18 | – | – | – | O=S(=O)(Nc1ncns1)c1ccc2c(-c3ccc(C(F)(F)F)cc3O)cccc2c1 | – | – |

Second part, the compound before the results:

| SMILES | Papp [1] [×10⁻⁶ cm/s] | clearance [2] [mL/min/kg] | CL free [3] [mL/min/kg] | fraction unbound at 0.75 h, 5 µM [4] | IC50 [6] [nM] | pKa [7] | microsomal CLint at 1 µM [8] [µL/min/mg] | microsomal CLint at 1 µM [9] [µL/min/mg] | recovery [10] [%] | Stability [11] | Drug metabolism [12] | IC50 [5] [nM] | Ratio IC50 [13] |
| --- | --- | --- | --- | --- | --- | --- | --- | --- | --- | --- | --- | --- | --- |
| COc1cc(C(F)(F)F)ccc1-c1cnnc2cc(S(=O)(=O)Nc3nccs3)ccc12 | 36 | 18.3 | 1350 | 0.014 | – | – | – | – | – | – | – | – | – |
| COc1cc(C(F)(F)F)ccc1-c1cccc2cc(S(=O)(=O)Nc3ccccn3)ccc12 | 9.5 | – | – | – | > 30000 | – | 16 | 25 | – | – | – | – | – |
| N#Cc1cc(S(=O)(=O)Nc2ncns2)ccc1Oc1ccc(C(F)(F)F)cc1-c1cn[nH]c1 | < 1 | 65 | – | – | – | – | – | 39 | – | – | – | > 30000 | – |
| Cn1nccc1-c1cc(Cl)ccc1-c1cn(C)c2cc(S(=O)(=O)Nc3ncns3)ccc12 | – | – | – | – | – | – | – | – | – | Stable | Metabolite_Notdetected | – | – |
| COc1cc(C(F)(F)F)ccc1-c1cccc2cc(S(=O)(=O)Nc3ncccn3)ccc12 | 36 | – | – | – | 1500 | – | 17 | < 14 | – | – | – | > 30000 | – |
| COc1cc(C(F)(F)F)ccc1-c1cccc2cc(S(=O)(=O)Nc3cncs3)ccc12 | 28 | – | – | – | > 30000 | – | 46 | 37 | – | – | – | – | – |
| COc1cc(C(F)(F)F)ccc1-c1cccc2cc(S(=O)(=O)Nc3cscn3)ccc12 | 27 | – | – | – | 1400 | 7.2 | < 14 | < 14 | – | – | – | 21000 | – |
| COc1cc(C(F)(F)F)ccc1-c1nccc2cc(S(=O)(=O)Nc3nccs3)cnc12 | 12 | – | – | – | – | – | – | – | – | – | – | > 30000 | – |
| Cn1nccc1-c1cc(C(F)(F)F)ccc1-c1cn(C)c2cc(S(=O)(=O)Nc3ncns3)ccc12 | 1.3 | 68.3 | – | – | 120 | – | – | 19 | – | – | – | > 30000 | >200 |
| COc1cc(C(F)(F)F)ccc1-c1cccc2cc(S(=O)(=O)Nc3ccncn3)ccc12 | 27 | – | – | 0.003 | 510 | – | < 14 | < 14 | – | – | – | > 30000 | – |
| COc1cc(C(F)(F)F)ccc1-c1nccc2cc(S(=O)(=O)Nc3nccs3)ccc12 | 34 | 3 | 250 | 0.012 | – | – | – | – | – | – | – | > 30000 | – |
| COc1cc(C(F)(F)F)ccc1-c1n[nH]c(=O)c2cc(S(=O)(=O)Nc3nccs3)ccc12 | 3.2 | 40 | 2670 | 0.013 | – | – | – | – | – | – | – | – | – |
